Data on 5 molecules can be found in publication PMC3401279 (ACS Chemical Biology, 2012).

One test relates to TAAR4. Conditions: cited from earlier work.
The next test relates to rodents. As to conditions: carnivore odor; cited from earlier work.
Another test concerns TAAR5. Conditions: cited from earlier work.
For the next test, the target named is T1, mTAAR7e (Mus musculus, UniProt Q5QD09).
T1 sequence (Q5QD09 1-358): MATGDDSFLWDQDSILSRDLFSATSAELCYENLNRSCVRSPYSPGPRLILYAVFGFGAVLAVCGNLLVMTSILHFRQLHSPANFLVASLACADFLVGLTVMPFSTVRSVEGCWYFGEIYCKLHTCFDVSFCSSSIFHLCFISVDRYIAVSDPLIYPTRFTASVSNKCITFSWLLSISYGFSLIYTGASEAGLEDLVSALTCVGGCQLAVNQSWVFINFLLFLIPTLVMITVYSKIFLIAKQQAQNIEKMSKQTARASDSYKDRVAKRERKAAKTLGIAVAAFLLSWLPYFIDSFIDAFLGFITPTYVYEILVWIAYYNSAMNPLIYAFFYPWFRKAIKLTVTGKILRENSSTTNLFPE
Briefly: cAMP-dependent CRE-SEAP reporter gene assay in transfected HEK293 cells, mTAAR7e. As to conditions: ligand 10 μM. The format is cell-based. The essentials:
(§1)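 HEK293 cells were co-transfected with a TAAR plasmid and a cAMP-dependent secreted alkaline phosphatase reporter (CRE-SEAP). Receptors were expressed both unmodified and as fusions with an N-terminal bovine rhodopsin sequence (Rho tag) that aids surface expression. Transfected cells were incubated with test compound at 10 μM. Secreted phosphatase activity was quantified with a fluorescent substrate as the activation read-out. Triplicates ± s.d.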

The next test addresses T2, rTAAR7h (Rattus norvegicus, UniProt Q923Y4).
T2 sequence (Q923Y4 1-358): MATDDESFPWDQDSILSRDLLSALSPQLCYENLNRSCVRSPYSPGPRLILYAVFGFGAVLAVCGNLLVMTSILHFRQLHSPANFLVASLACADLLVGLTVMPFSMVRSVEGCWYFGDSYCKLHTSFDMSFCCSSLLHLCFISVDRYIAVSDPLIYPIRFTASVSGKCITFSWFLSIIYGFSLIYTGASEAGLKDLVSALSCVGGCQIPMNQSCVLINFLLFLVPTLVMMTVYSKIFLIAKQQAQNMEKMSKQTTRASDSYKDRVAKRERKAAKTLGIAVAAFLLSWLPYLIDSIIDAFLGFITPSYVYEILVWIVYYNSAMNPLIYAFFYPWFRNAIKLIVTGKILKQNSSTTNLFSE
As to the kind of experiment: cAMP-dependent CRE-SEAP reporter gene assay in transfected HEK293 cells, rTAAR7h. The format is cell-based. Conditions: ligand 10 μM. The essentials:
as §1
A general note: A reporter such as luciferase makes a cellular process visible.

For test [1], the system named is mTAAR7e-YC (mTAAR7e S132Y, S133C). As to the kind of experiment: cellular reporter gene assay, mutant mTAAR7e-YC. Conditions: mutant versus mTAAR7e; for decreased affinity of mTAAR7e-YC: decrease. It counts as cell-based, mouse.
Test [2] has as its system mTAAR7f-SS (mTAAR7f Y132S, C133S). Briefly: cellular reporter gene assay, mutant mTAAR7f-SS. It counts as cell-based, mouse. Conditions: mutant versus mTAAR7f, increase.
The target of another test is T3, mTAAR7b (Mus musculus, UniProt Q5QD11).
T3 sequence (Q5QD11 1-358): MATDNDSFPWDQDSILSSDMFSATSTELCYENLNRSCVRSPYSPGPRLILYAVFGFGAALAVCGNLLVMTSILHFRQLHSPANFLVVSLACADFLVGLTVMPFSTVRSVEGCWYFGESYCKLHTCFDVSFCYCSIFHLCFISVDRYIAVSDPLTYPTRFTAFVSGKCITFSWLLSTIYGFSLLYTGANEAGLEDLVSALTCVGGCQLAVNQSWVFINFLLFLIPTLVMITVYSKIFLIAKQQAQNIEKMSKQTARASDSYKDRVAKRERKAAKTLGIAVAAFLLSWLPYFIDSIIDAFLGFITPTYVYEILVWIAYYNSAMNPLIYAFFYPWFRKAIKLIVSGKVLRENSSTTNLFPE
As to the kind of experiment: cAMP-dependent CRE-SEAP reporter gene assay in transfected HEK293 cells, mTAAR7b. The format is cell-based. As to conditions: ligand 10 μM. The procedure, abridged:
as §1

A further test addresses T4, mTAAR7f (Mus musculus, UniProt Q5QD08).
T4 sequence (Q5QD08 1-358): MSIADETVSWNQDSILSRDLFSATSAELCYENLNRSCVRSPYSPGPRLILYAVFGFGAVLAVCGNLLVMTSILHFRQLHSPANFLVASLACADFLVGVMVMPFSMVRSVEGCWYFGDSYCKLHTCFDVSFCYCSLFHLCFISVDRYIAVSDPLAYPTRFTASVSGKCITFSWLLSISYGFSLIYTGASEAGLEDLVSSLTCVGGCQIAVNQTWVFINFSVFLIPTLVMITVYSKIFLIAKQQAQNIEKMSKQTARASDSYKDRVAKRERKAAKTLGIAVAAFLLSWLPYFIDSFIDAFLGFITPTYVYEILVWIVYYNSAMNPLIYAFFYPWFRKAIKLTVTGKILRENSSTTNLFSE
As to the kind of experiment: cAMP-dependent CRE-SEAP reporter gene assay in transfected HEK293 cells, mTAAR7f. The format is cell-based. Conditions: ligand 10 μM. The procedure, abridged: as §1

Another test has as its target T5, rTAAR7b (Rattus norvegicus, UniProt Q923X8).
T5 sequence (Q923X8 1-358): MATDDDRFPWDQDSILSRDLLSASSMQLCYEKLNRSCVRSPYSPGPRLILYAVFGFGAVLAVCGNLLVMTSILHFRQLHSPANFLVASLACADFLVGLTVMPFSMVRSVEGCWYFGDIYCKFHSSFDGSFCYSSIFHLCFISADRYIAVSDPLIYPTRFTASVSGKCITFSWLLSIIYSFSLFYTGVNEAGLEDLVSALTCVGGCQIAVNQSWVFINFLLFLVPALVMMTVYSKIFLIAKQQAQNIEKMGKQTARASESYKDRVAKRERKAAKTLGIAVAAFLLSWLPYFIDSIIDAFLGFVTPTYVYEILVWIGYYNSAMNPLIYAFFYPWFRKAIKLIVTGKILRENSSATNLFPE
Briefly: cAMP-dependent CRE-SEAP reporter gene assay in transfected HEK293 cells, rTAAR7b. The format is cell-based. Conditions: ligand 10 μM. The essentials: as §1

In a further test the target is T6, rTAAR7d (Rattus norvegicus, UniProt Q923X5).
T6 sequence (Q923X5 1-358): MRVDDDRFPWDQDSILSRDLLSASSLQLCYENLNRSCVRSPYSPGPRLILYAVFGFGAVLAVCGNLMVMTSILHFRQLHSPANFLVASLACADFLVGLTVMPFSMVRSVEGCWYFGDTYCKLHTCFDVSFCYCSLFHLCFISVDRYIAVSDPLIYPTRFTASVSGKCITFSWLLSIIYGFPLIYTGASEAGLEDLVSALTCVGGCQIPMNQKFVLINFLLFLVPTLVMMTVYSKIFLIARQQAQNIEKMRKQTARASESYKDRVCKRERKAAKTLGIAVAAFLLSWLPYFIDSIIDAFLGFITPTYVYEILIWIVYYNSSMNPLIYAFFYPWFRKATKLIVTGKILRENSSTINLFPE
Briefly: cAMP-dependent CRE-SEAP reporter gene assay in transfected HEK293 cells, rTAAR7d. The format is cell-based. As to conditions: ligand 10 μM. The procedure, abridged: as §1

Molecules are shown by their SMILES. Entries after “also recorded” stand apart in the source; their conditions may differ.

For `NCCc1ccccc1` [ligand 3, 2-phenylethylamine], in the test with TAAR4, the TAAR4 agonist entry is on record as “agonist”. Moreover, the “behavioral effect of odor on rodents” value in the test with rodents is “repels rodents”.
In the case of `CN(C)C` [ligand 4, trimethylamine], the TAAR5 agonist entry in the test with TAAR5 is “agonist”.
In the case of `CN(C)CCc1ccccc1` [ligand 6, N,N-dimethyl-2-phenylethylamine], the “activation of mTAAR7e (reporter response)” value at mTAAR7e is “respond; also recorded: activated”. The “activation of rTAAR7h (reporter response)” value at rTAAR7h was “respond; also recorded: activated”. Further, the “decreased affinity of mTAAR7e-YC” value in test [1] is > 1,000 fold. The “increases in affinity of mTAAR7f-SS” value in test [2] is > 1,000 fold.
As for `COc1ccc2[nH]cc(CCN(C)C)c2c1` [ligand 7, 5-methoxy-N,N-dimethyltryptamine], in test [1], the “decreased affinity of mTAAR7e-YC” value is given as > 1,000 fold. Moreover, the “increases in affinity of mTAAR7f-SS” value in test [2] is recorded as > 1,000 fold.
Turning to `CN(C)C1CCCCC1` [ligand 10, N,N-dimethylcyclohexylamine], the “activation of mTAAR7b (reporter response)” value on mTAAR7b was “respond; also recorded: activated”. Besides, the “activation of mTAAR7f (reporter response)” value on mTAAR7f is “respond; also recorded: activated”. Besides, the “activation of rTAAR7b (reporter response)” value on rTAAR7b is recorded as “respond; also recorded: activated”. In addition, the “activation of rTAAR7d (reporter response)” value at rTAAR7d is listed as “respond; also recorded: activated”. Besides, in test [1] (increase), the “enhanced affinity of mTAAR7e-YC” value is listed as > 1,000 fold.
